From ChEMBL document CHEMBL3044755, “5-Methyl-1,2,3-thiadiazoles synthesized via ugi reaction and their fungicidal and antiviral activities” (J Agric Food Chem, 2010)

Legend:
Thanatephorus cucumeris = experiment: Fungicidal activity against Thanatephorus cucumeris at 50 ug/ml by growth inhibition method; assay type: functional; conditions: read-out: GI
Outline: (§1)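 Mycelial growth inhibition on potato dextrose agar. The panel covered Alternaria solani, Botrytis cinerea, Cercospora arachidicola, C. beticola, Colletotrichum lagenarium, Fusarium oxysporum, Gibberella zeae, Puccinia triticina, Phytophthora infestans, Physalospora piricola, Pellicularia sasakii and Rhizoctonia solani.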

[1] = tested on: Botryosphaeria berengeriana; experiment: Fungicidal activity against Botryosphaeria berengeriana at 50 ug/ml by growth inhibition method; assay type: functional; conditions: read-out: GI; outline: as §1
Phytophthora infestans = experiment: Fungicidal activity against Phytophthora infestans at 50 ug/ml by growth inhibition method; assay type: functional; conditions: read-out: GI; outline: as §1
Fusarium oxysporum = experiment: Fungicidal activity against Fusarium oxysporum at 50 ug/ml by growth inhibition method; assay type: functional; conditions: read-out: GI; outline: as §1
Fusarium graminearum = experiment: Fungicidal activity against Fusarium graminearum at 50 ug/ml by growth inhibition method; assay type: functional; conditions: read-out: GI; outline: as §1
Colletotrichum lagenaria = experiment: Fungicidal activity against Colletotrichum lagenaria at 50 ug/ml by growth inhibition method; assay type: functional; conditions: read-out: GI; outline: as §1
Cercospora beticola = experiment: Fungicidal activity against Cercospora beticola at 50 ug/ml by growth inhibition method; assay type: functional; conditions: read-out: GI; outline: as §1
Mycosphaerella arachidis = experiment: Fungicidal activity against Mycosphaerella arachidis at 50 ug/ml by growth inhibition method; assay type: functional; conditions: read-out: GI; outline: as §1
Alternaria solani = experiment: Fungicidal activity against Alternaria solani at 50 ug/ml by growth inhibition method; assay type: functional; conditions: read-out: GI; outline: as §1
Botrytis cinerea = experiment: Fungicidal activity against Botryotinia fuckeliana at 50 ug/ml by growth inhibition method; assay type: functional; conditions: read-out: GI; outline: as §1
Nicotiana tabacum [2] = experiment: Induction of systemic acquired resistance activity in TMV infected-Nicotiana tabacum (tobacco) leaves at 50 ug/ml; assay type: functional
Outline: (§2)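 Tobacco/TMV system used for systemic acquired resistance induction. Inhibition ratio calculated from mean lesion numbers on inoculated leaves relative to corresponding control. Tiadinil and ribavirin run as controls.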

Nicotiana tabacum [3] = experiment: Phytotoxicity against Nicotiana tabacum (tobacco) plant; assay type: organism-based; conditions: in vivo
Nicotiana tabacum [4] = experiment: Induction of systemic acquired resistance activity in TMV infected-Nicotiana tabacum (tobacco) leaves at 100 ug/ml; assay type: functional; outline: as §2
Tobacco mosaic virus [5] = experiment: In vivo antiviral activity against Tobacco mosaic virus (TMV) infected tobacco leaves assessed as inactivation effect at 100 ug/ml co-treated with virus for 30 min before inoculation onto leaves measured at 2-3 days after viral challenge; assay type: functional
Outline: (§3)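 TMV (5.88 10-2 μg/mL) mixed with equal volume of compound solution for 30 min, then rubbed onto upper three leaves of six-leaf tobacco; solvent on lower three leaves as control. Lesions counted 2-3 days later, three repetitions. Inhibition (%) = (CK − A)/CK × 100 from mean lesion counts.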

Tobacco mosaic virus [6] = experiment: In vivo antiviral activity against Tobacco mosaic virus (TMV) infected tobacco leaves assessed as inactivation effect at 500 ug/ml co-treated with virus for 30 min before inoculation onto leaves measured at 2-3 days after viral challenge; assay type: functional; outline: as §3
Tobacco mosaic virus [7] = experiment: In vivo antiviral activity against Tobacco mosaic virus (TMV) infected tobacco leaves assessed as curative effect at 100 ug/ml treated after viral inoculation measured at 2-3 days after viral challenge; assay type: functional
Outline: (§4)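 Curative test: whole six-leaf tobacco leaves rubbed with TMV (5.88 10-2 μg/mL), dried in greenhouse, then compound smeared on upper three leaves and solvent on lower three as control. Local lesions scored 2-3 days after inoculation, three repetitions. Inhibition (%) = (CK − A)/CK × 100 on mean lesion numbers.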

Tobacco mosaic virus [8] = experiment: In vivo antiviral activity against Tobacco mosaic virus (TMV) infected tobacco leaves assessed as curative effect at 500 ug/ml treated after viral inoculation measured at 2-3 days after viral challenge; assay type: functional; outline: as §4
Tobacco mosaic virus [9] = experiment: In vivo antiviral activity against Tobacco mosaic virus (TMV) infected tobacco leaves assessed as protective effect at 100 ug/ml treated 12 hr before viral inoculation measured at 2-3 days after viral challenge; assay type: functional
Outline: (§5)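 Six-leaf tobacco; compound solution smeared over whole leaves, dried in greenhouse, then after 12 h TMV (5.88 10-2 μg/mL) rubbed onto upper three leaves, with solvent on lower three leaves as control. Local lesions counted 2-3 days post-inoculation, three repetitions. Inhibition (%) = (CK − A)/CK × 100 from mean lesion numbers.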

Tobacco mosaic virus [10] = experiment: In vivo antiviral activity against Tobacco mosaic virus (TMV) infected tobacco leaves assessed as protective effect at 500 ug/ml treated 12 hr before viral inoculation measured at 2-3 days after viral challenge; assay type: functional; outline: as §5
Tobacco mosaic virus [11] = experiment: In vitro antiviral activity against Tobacco mosaic virus (TMV) infected tobacco leaves at 200 ug/ml; assay type: functional
Tobacco mosaic virus [12] = experiment: In vitro antiviral activity against Tobacco mosaic virus (TMV) infected tobacco leaves at 500 ug/ml; assay type: functional

Cc1ccc(N(C(=O)c2nnsc2C)C(C(=O)NC(C)C)c2ccccc2C)cc1Cl (stereo not drawn)
inhibition of growth at 50 µg/mL (Thanatephorus cucumeris): 69% | inhibition of growth at 50 µg/mL [1]: 31% | inhibition of growth at 50 µg/mL (Phytophthora infestans): 10% | inhibition of growth at 50 µg/mL (Fusarium oxysporum): 19% | inhibition of growth at 50 µg/mL (Fusarium graminearum): 37% | inhibition of growth at 50 µg/mL (Colletotrichum lagenaria): 10% | inhibition of growth at 50 µg/mL (Cercospora beticola): 17% | inhibition of growth at 50 µg/mL (Mycosphaerella arachidis): 21% | inhibition of growth at 50 µg/mL (Alternaria solani): 40% | inhibition of growth at 50 µg/mL (Botrytis cinerea): 76% | Activity (Nicotiana tabacum [2]): 37% | Activity (Nicotiana tabacum [3]): Non-toxic | Activity (Nicotiana tabacum [4]): 0% | Activity (Tobacco mosaic virus [5]): 23% | Activity (Tobacco mosaic virus [6]): 50% | Activity (Tobacco mosaic virus [7]): 21% | Activity (Tobacco mosaic virus [8]): 42% | Activity (Tobacco mosaic virus [9]): 13% | Activity (Tobacco mosaic virus [10]): 38% | inhibition at 200 µg/mL (Tobacco mosaic virus [11]): 58% | inhibition at 500 µg/mL (Tobacco mosaic virus [12]): 12%

Cc1ccc(N(C(=O)c2nnsc2C)C(C(=O)NC(C)C)c2ccccc2)cc1Cl (stereo not drawn)
inhibition of growth at 50 µg/mL (Thanatephorus cucumeris): 64% | inhibition of growth at 50 µg/mL [1]: 47% | inhibition of growth at 50 µg/mL (Phytophthora infestans): 12% | inhibition of growth at 50 µg/mL (Fusarium oxysporum): 36% | inhibition of growth at 50 µg/mL (Fusarium graminearum): 13% | inhibition of growth at 50 µg/mL (Colletotrichum lagenaria): 11% | inhibition of growth at 50 µg/mL (Cercospora beticola): 0% | inhibition of growth at 50 µg/mL (Mycosphaerella arachidis): 21% | inhibition of growth at 50 µg/mL (Alternaria solani): 39% | inhibition of growth at 50 µg/mL (Botrytis cinerea): 85% | Activity (Nicotiana tabacum [2]): 33% | Activity (Nicotiana tabacum [3]): Non-toxic | Activity (Nicotiana tabacum [4]): 41% | Activity (Tobacco mosaic virus [5]): 50% | Activity (Tobacco mosaic virus [6]): 65% | Activity (Tobacco mosaic virus [7]): 30% | Activity (Tobacco mosaic virus [8]): 46% | Activity (Tobacco mosaic virus [9]): 40% | Activity (Tobacco mosaic virus [10]): 57% | inhibition at 200 µg/mL (Tobacco mosaic virus [11]): 30% | inhibition at 500 µg/mL (Tobacco mosaic virus [12]): 43%

Cc1cccc(C(C(=O)NC(C)C)N(C(=O)c2nnsc2C)c2ccc(C)c(Cl)c2)c1 (stereo not drawn)
inhibition of growth at 50 µg/mL (Thanatephorus cucumeris): 63% | inhibition of growth at 50 µg/mL [1]: 51% | inhibition of growth at 50 µg/mL (Phytophthora infestans): 8% | inhibition of growth at 50 µg/mL (Fusarium oxysporum): 14% | inhibition of growth at 50 µg/mL (Fusarium graminearum): 37% | inhibition of growth at 50 µg/mL (Colletotrichum lagenaria): 13% | inhibition of growth at 50 µg/mL (Cercospora beticola): 17% | inhibition of growth at 50 µg/mL (Mycosphaerella arachidis): 38% | inhibition of growth at 50 µg/mL (Alternaria solani): 44% | inhibition of growth at 50 µg/mL (Botrytis cinerea): 76% | Activity (Nicotiana tabacum [2]): 65% | Activity (Nicotiana tabacum [3]): Non-toxic | Activity (Nicotiana tabacum [4]): 49% | Activity (Tobacco mosaic virus [5]): 72% | Activity (Tobacco mosaic virus [6]): 82% | Activity (Tobacco mosaic virus [7]): 33% | Activity (Tobacco mosaic virus [8]): 40% | Activity (Tobacco mosaic virus [9]): 14% | Activity (Tobacco mosaic virus [10]): 48% | inhibition at 200 µg/mL (Tobacco mosaic virus [11]): 18% | inhibition at 500 µg/mL (Tobacco mosaic virus [12]): 34%
